Assay [1] is described as follows: inhibitors of TNFa-induced NFkB p65 translocation, primary screen, imaging, HUVEC, MLSMR starter and 10KST1 sets (AID 438).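 For inhibition: signal is the nuclear over cytoplasmic p65 intensity ratio per well.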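 Note: compound added about 3h40 before a 20 min TNFalpha stimulation.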 The note with it: HUVEC TNFa-induced p65 nuclear translocation; cell count: measured here: nuclei count (cytotoxicity indicator), at 2.08 µM; inhibition: at 2 µM, stronger effect = higher value, 0% TNFa-plus-vehicle, 100% no-TNFa wells.
A short description of assay [2]: inhibitors of mutant huntingtin aggregation, primary screen, imaging, exon1htt(103Q)mCFP cells, high-content imaging (AID 483;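 active = visual image review flags a hit and inhibition of aggregation exceeds 20%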;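 note: compound exposure lasted 3 days before fixation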;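 for nuclei count: percent of the per-plate median nuclei count of sample wells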). The note with it: exon1htt(103Q)mCFP cell line, aggregate imaging, at 2 µM; inhibition of aggregation: stronger effect = higher value; nuclei count: measured here: cell count, toxicity.
Assay [3] in a line: inhibitors of E-selectin induction by TNFa, primary screen, imaging, HUVEC, immunofluorescence, MLSMR starter and 10KST1 sets (AID 487;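 active = visually confirmed hit in the image check and inhibition above 20%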;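 for inhibition: signal is fraction of cell area covered by stained E-selectin grains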;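 for nuclei count: 100% = median nuclei count of all wells on the same plate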). The conditions noted are these: HUVEC TNFalpha-induced E-selectin immunofluorescence imaging, at 2 µM; inhibition: stronger effect = higher value; nuclei count: measured here: cell number, toxicity.
The target of assay [4] is Voltage-gated potassium channel subunit beta-2 (Rattus norvegicus) (UniProt P62483). In words: KvBeta enzyme negative modulators, primary screen, biochemical, NADPH fluorescence (AID 622;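 active = fluorescence slope higher than the sample average by over 3 SD, cut at about -0.22 in these data, passing the limit was not always enough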;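 note: slope of raw intensity against log time taken from 70 to 1610 s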). The conditions noted are these: recombinant KvBeta, 4-cyanobenzaldehyde reduction, at 10 µM, stronger effect = higher value.
Sequence of Voltage-gated potassium channel subunit beta-2 (Rattus norvegicus) (P62483 whole entry, looked up): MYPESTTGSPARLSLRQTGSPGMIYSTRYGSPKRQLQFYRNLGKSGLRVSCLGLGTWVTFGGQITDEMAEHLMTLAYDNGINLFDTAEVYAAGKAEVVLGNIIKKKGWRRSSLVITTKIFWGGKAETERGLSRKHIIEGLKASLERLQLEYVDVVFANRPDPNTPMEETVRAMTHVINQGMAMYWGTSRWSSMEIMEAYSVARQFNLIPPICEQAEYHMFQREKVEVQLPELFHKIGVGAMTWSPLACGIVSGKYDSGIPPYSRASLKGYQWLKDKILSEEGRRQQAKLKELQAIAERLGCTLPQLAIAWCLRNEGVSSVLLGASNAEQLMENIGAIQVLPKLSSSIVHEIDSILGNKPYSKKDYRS
For assay [5] the target is unchanged. In words: KvBeta positive modulators, primary screen, biochemical, NADPH fluorescence (AID 623;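 active = NADPH fluorescence slope more negative than the mean of all samples by about 3 SD, 99.7% confidence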;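 note: fluorescence intensity change per second fitted from 20 to 320 s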). The note with it: Recombinant KvBeta, NADPH fluorescence decrease slope, 10 min; at 10 µM; stronger effect = lower value.
Assay [6] has as its target Muscarinic acetylcholine receptor M4 (Homo sapiens) (UniProt P08173). In words: compounds altering M4/GIRK thallium flux, either direction, primary screen, M4 allosteric agonist project, cell-based, HEK293 M4/GIRK, BTC-AM (AID 625;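 active = fluorescence slope after compound addition differing from the mean of all tested samples at 99.7% confidence, mostly higher but some lower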;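 note: thallium influx through GIRK channels coupled to M4 in HEK293 cells with BTC-AM dye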). The conditions noted are these: at 10 µM, actives lie on both sides. Put shortly: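 assay system = HEK293 cells with M4 receptor and GIRK channels | medium = pH 7.3 thallium assay buffer | doses = 10 µM final, single point | timing = cells overnight at 37 °C, BTC-AM loading 1 h, reads 2 min total | signal = BTC-AM fluorescence, 1 Hz kinetic reads | read-out = post-addition slope, 15–24 s, of baseline-normalized fluorescence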

Assay [7] is described as follows: inhibitors of Sendai virus-induced IRF3 signaling, primary screen, TLR/RLR signaling modifier project, cell-based, Sendai virus stimulus, luciferase, 10K MLSCN set (AID 602276;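 active = inhibition at or above 50% at 10 µM; inactive = inhibition below 50%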;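 note: firefly luciferase from ISG56 promoter only with Renilla not read in this screen; 0% = Sendai virus plus DMSO and 100% = medium plus DMSO without virus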). The note with it: HEK293 RL24 IRF3 luciferase reporter, at 10 µM, stronger effect = higher value.
A short description of assay [8]: inhibitors of poly I:C-induced TLR3 signaling, primary screen, cell-based, poly I:C stimulus, luciferase, 10K MLSCN set (AID 602277;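 active = inhibition of the reporter signal at or above 50%; inactive = inhibition below 50%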). The conditions noted are these: HEK293-TLR3 RL24 IRF3 luciferase reporter, at 10 µM, stronger effect = higher value.

Molecules are shown by their SMILES. Active and inactive are the calls of the source.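 Rule for the calls, unless noted: active = inhibition above 20% together with a positive visual image hit; inconclusive = visual image hit but inhibition not above 20%; inactive = no visual image hit.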

Sequence of Muscarinic acetylcholine receptor M4 (Homo sapiens) (P08173 whole entry, looked up): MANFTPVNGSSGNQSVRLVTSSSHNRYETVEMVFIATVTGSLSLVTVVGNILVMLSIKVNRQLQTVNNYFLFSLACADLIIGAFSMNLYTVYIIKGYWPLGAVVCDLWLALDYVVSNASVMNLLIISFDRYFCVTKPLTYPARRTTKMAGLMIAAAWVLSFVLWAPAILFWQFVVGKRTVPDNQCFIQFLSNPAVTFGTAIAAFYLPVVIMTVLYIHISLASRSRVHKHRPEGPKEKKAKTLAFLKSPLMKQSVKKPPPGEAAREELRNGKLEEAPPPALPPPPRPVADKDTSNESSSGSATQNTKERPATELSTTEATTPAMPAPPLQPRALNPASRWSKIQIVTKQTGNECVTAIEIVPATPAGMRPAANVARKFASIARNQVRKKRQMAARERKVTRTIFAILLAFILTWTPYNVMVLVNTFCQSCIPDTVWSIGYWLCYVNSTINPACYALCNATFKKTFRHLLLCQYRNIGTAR

The inhibition is the change of the read-out against control, counted positive when it falls. As for `COC(=O)c1cn(-c2ccccc2)nc1C(=O)OC`, in assay [1], the cell count is 232. For the same molecule, the inhibition was 5.8% (inactive) in assay [1], 24% (inactive) in assay [3], 4.01% (inactive) in assay [7] and 1.15% (inactive) in assay [8]. Moreover, the inhibition of aggregation in assay [2] was -0.8% (inactive). In addition, the figures for the nuclei count in assay [2] and in assay [3] were 92.6% and 77.4%, respectively. For the same molecule, the fluorescence slope in assay [4] is -0.441 (inactive); in assay [6], 0.00607 (inactive). The NADPH fluorescence slope in assay [5] is -7.4e-05 (inactive).

With `COc1ccccc1-n1cnnc1SCC(=O)c1ccc[nH]1`, in assay [1], the cell count was found to be 544. The inhibition was 6.1% (inactive) in assay [1], 17.5% (inactive) in assay [3], 9.86% (inactive) in assay [7] and 10.8% (inactive) in assay [8]. Moreover, the inhibition of aggregation in assay [2] is 6.1% (inactive). The nuclei count in assay [2] came to 96.8%; in assay [3], 77.8%. The fluorescence slope was -0.532 (inactive) in assay [4] and 0.00668 (inactive) in assay [6]. Also, the NADPH fluorescence slope in assay [5] was -4.3e-05 (inactive).

Turning to `COc1ccc(CC(=O)NCc2ccccc2)cc1S(=O)(=O)N1CCOCC1`, the cell count in assay [1] stood at 404. For the same molecule, the inhibition in assay [1] is -3.1% (inactive); in assay [3], -26.1% (inactive); in assay [7], 18.6% (inactive); in assay [8] it was 21.9% (inactive). Also, the inhibition of aggregation in assay [2] is -17.5% (inactive). Also, the nuclei count stood at 104% in assay [2] and 110% in assay [3]. Further, the fluorescence slope was -0.583 (inactive) in assay [4] and 0.00498 (inactive) in assay [6]. In addition, the NADPH fluorescence slope in assay [5] is -1.6e-05 (inactive).

For `CCOC(=O)c1cnc(-n2nc(C)cc2C)nc1Nc1cccc(C(C)=O)c1`, the cell count in assay [1] came out at 634. Besides, the inhibition in assay [1] was -25.9% (inactive); in assay [3], 15.1% (inactive); in assay [7] it was -13.6% (inactive); in assay [8], -13% (inactive). The inhibition of aggregation in assay [2] is -14% (inactive). Also, the nuclei count in assay [2] was found to be 104%; in assay [3] it was 111%. The fluorescence slope in assay [4] was -0.567 (inactive); in assay [6] it was 0.00544 (inactive). In addition, the NADPH fluorescence slope in assay [5] is -1.4e-05 (inactive).

Regarding `Cc1nc2cccc(C(=O)NC3CCCCC3)c2o1`, in assay [1], the cell count came out at 369. The inhibition is 6.8% (inactive) in assay [1], -67.3% (inactive) in assay [3], 10.4% (inactive) in assay [7] and 13.1% (inactive) in assay [8]. Besides, the inhibition of aggregation in assay [2] is -19.6% (inactive). Further, the nuclei count in assay [2] is 53.7%; in assay [3], 102%. For the same molecule, the fluorescence slope is -0.416 (inactive) in assay [4] and 0.00546 (inactive) in assay [6]. In addition, the NADPH fluorescence slope in assay [5] was -1.2e-05 (inactive).

As for `CC(=O)c1c(C)[nH]c(C(=O)NCc2cccs2)c1C`, the cell count in assay [1] was determined as 471. Further, the inhibition in assay [1] was 2.9% (inactive); in assay [3], -76.6% (inactive); in assay [7], -3.69% (inactive); in assay [8], -17.2% (inactive). Moreover, the inhibition of aggregation in assay [2] was 15.8% (inactive). Also, the nuclei count in assay [2] turned out to be 116%; in assay [3] it was 95.6%. Moreover, the fluorescence slope is -0.561 (inactive) in assay [4] and 0.00619 (inactive) in assay [6]. The NADPH fluorescence slope in assay [5] is -4.9e-05 (inactive).

For the molecule `O=c1c2ccccc2nc(-c2cccc(Cl)c2)n1O`, in assay [1], the cell count was found to be 333. The inhibition in assay [1] was 11.6% (inactive); in assay [3], -4.3% (inactive); in assay [7], 17.4% (inactive); in assay [8], 6.85% (inactive). Moreover, the inhibition of aggregation in assay [2] was 0.5% (inactive). For the same molecule, the nuclei count stood at 102% in assay [2] and 112% in assay [3]. Besides, the fluorescence slope in assay [4] is -0.453 (inactive); in assay [6], 0.0197 (active). Moreover, the NADPH fluorescence slope in assay [5] was -3.1e-05 (inactive).

Turning to `COc1ccc(-c2nn3c(-c4ccncc4)nnc3s2)cc1OC`, the cell count in assay [1] was 562. Further, the inhibition was 5.4% (inactive) in assay [1], 24.6% (inactive) in assay [3], 19.4% (inactive) in assay [7] and 24.2% (inactive) in assay [8]. Also, the inhibition of aggregation in assay [2] is -7.4% (inactive). For the same molecule, the nuclei count in assay [2] is 90.8%; in assay [3], 105%. Further, the fluorescence slope in assay [4] was -0.42 (inactive); in assay [6], 0.00419 (inactive). Moreover, in assay [5], the NADPH fluorescence slope was -0.000356 (inactive).

`CCOC(=O)c1sc(C)c2c1NC(C)(c1cccs1)NC2=O` (centres undefined): the cell count in assay [1] is 674. Besides, the inhibition in assay [1] is -2% (inactive); in assay [3], -10.7% (inactive); in assay [7], 5.21% (inactive); in assay [8], 10.9% (inactive). Further, in assay [2], the inhibition of aggregation was -5.5% (inactive). The nuclei count in assay [2] was 104%; in assay [3], 101%. The fluorescence slope in assay [4] was -0.49 (inactive); in assay [6], 0.00453 (inactive). Also, the NADPH fluorescence slope in assay [5] was 1.8e-05 (inactive).

Turning to `CCCc1ccc(C(C)NC(=O)c2cnccn2)cc1` (centres undefined), the cell count in assay [1] is 375. Also, the inhibition was 0.4% (inactive) in assay [1], 32.8% (inactive) in assay [3], 15.6% (inactive) in assay [7] and -1.82% (inactive) in assay [8]. In addition, the inhibition of aggregation in assay [2] is -9.4% (inactive). The nuclei count came out at 107% in assay [2] and 106% in assay [3]. Besides, the fluorescence slope was -0.484 (inactive) in assay [4] and 0.00486 (inactive) in assay [6]. For the same molecule, in assay [5], the NADPH fluorescence slope is -1.5e-05 (inactive).

As to `CC1=C(C#N)C(c2ccoc2)C(C(=O)OCc2ccccc2)=C(N)S1` (centres undefined), in assay [1], the cell count worked out at 482. In addition, the inhibition is 1% (inactive) in assay [1], -90% (inactive) in assay [3], 9.67% (inactive) in assay [7] and 11.7% (inactive) in assay [8]. In assay [2], the inhibition of aggregation is -13.3% (inactive). For the same molecule, the nuclei count in assay [2] was determined as 84.8%; in assay [3] it was 102%. The fluorescence slope in assay [4] is -0.524 (inactive); in assay [6], 0.0045 (inactive). In addition, the NADPH fluorescence slope in assay [5] was -0.000129 (inactive).

As to `CCOC(=O)C1=C(CC)Nc2ccccc2N=C1NC(=O)Nc1ccccc1OC`, the cell count in assay [1] worked out at 485. Moreover, the inhibition is -12.3% (inactive) in assay [1], -15% (inactive) in assay [3], 26.2% (inactive) in assay [7] and 38.4% (inactive) in assay [8]. Further, the inhibition of aggregation in assay [2] was 7.2% (inactive). Further, the nuclei count in assay [2] worked out at 116%; in assay [3] it was 119%. Besides, the fluorescence slope in assay [4] was -0.593 (inactive); in assay [6], 0.00703 (inactive). Further, the NADPH fluorescence slope in assay [5] is 2.9e-06 (inactive).

Consider `COCCCn1c(SCC(=O)N2CCc3ccccc32)nnc1-c1ccoc1C`, for which the cell count in assay [1] is 238. For the same molecule, the inhibition in assay [1] was -3.2% (inactive); in assay [3] it was 42.5% (inactive); in assay [7] it was 20.2% (inactive); in assay [8] it was 19.6% (inactive). In addition, the inhibition of aggregation in assay [2] is 2.7% (inactive). Besides, the nuclei count in assay [2] and in assay [3] was 56.1% throughout. The results for the fluorescence slope in assay [4] and in assay [6] were -0.548 (inactive) and 0.00429 (inactive), respectively. In assay [5], the NADPH fluorescence slope was -5.6e-05 (inactive).

`COC(=O)c1[nH]c2ccccc2c1NC(=O)CN1CCC(C(N)=O)(N2CCCCC2)CC1`: the cell count in assay [1] is 259. The inhibition in assay [1] was 3.8% (inactive); in assay [3] it was -114% (inactive); in assay [7], 20.8% (inactive); in assay [8] it was 30.6% (inactive). In assay [2], the inhibition of aggregation is 6.6% (inactive). Further, the nuclei count stood at 72.7% in assay [2] and 168% in assay [3]. Further, the fluorescence slope in assay [4] was -0.598 (inactive); in assay [6] it was 0.00286 (inactive). In assay [5], the NADPH fluorescence slope was -1.9e-05 (inactive).
